MT stabilize HCS = microtubule stabilization, imaging screen | HeLa tubulin immunostaining HCS, 24 h; share of cells brighter than vehicle mean+2SD | % tubulin-high responders, % at 10 µM | 200,000 compounds, 0.83% hits;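 active = plate Z-score above 3 for both tubulin-high and condensed-nucleus cell shares, with cell loss under 80%, at 10 µM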;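 also: anti alpha tubulin signal scored within the nucleus-defined area of each cell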
Arbovirus anti = blocks arbovirus infection; arbovirus infection cell-based antiviral screen; inhibition, % at 10 µM; 200,000 compounds, 0.37% hits; AID 1251; in the data active = inhibition above about 30%
ABCG2 inh = blocks JC-1 efflux by human ABCG2 transporter | IgMXP3 cells, flow cytometry | inhibition, % at 6.6 µM | 190,000 compounds, 0.1% hits | Q9UNQ0;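 active = inhibition above 80%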;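 also: 0% = DMSO and 100% = nicardipine control wells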
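Test system: ABCG2 IgMXP3 and barcoded ABCB1 CCRF-Adr cell mix; Schedule: cells with compound and JC-1, 10 min at 25 °C, rotating, no wash; Technique: flow cytometry of retained JC-1 fluorescence; Measure: % inhibition of efflux relative to nicardipine and DMSO; Controls: nicardipine high and DMSO low controls.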
ABCB1 inh = blocks JC-1 efflux by human ABCB1 transporter; inhibition, % at 6.6 µM; AID 1326; 190,000 compounds, 0.067% hits; CCRF-Adr cells, flow cytometry; P08183; in the data active = inhibition above about 40%;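 also: 0% = vehicle and 100% = reference inhibitor; higher value means more JC-1 retained so stronger ABCB1 efflux block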
Autophagy mod = autophagy modulation, high-content screen. calls only at 10 µM (by protocol). MEF GFP-LC3 puncta imaging; test concentration mostly 10 µM. AID 463193. 190,000 compounds, 0.98% hits;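 active = percentage of spot-positive cells more than 3 SD above its plate mean, without a fluorescence outlier flag or 80% toxicity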;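 also: spot-positive cell cutoff set from DMSO-treated cells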
bCat nuc transl = modulators of beta-catenin nuclear translocation; HeLa beta-catenin nuclear translocation, immunofluorescence imaging; nuclear translocation activity, % at 5 µM; 190,000 compounds, 0.3% hits;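 active = nuclear translocation activity above 50% at 5 µM, with a well cell count of 50 or more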;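 also: per-cell ratio of nuclear to cytoplasmic median beta-catenin stain intensity; plate controls were DMSO negative control for no effect and GSK-3 inhibitor IX positive control for full effect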
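Test system: human HeLa cells, native beta-catenin. Compound dosing: 5 µM primary single dose, 0.1% DMSO, 0.02–20 µM confirmation series. Incubation: compound exposure 24 h at 37°C. Detection: beta-catenin immunostaining with DAPI counterstain, 20x imaging, 6 fields/well. Read-out basis: Nuclear/cytoplasmic beta-catenin signal ratio, % activation.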
The depositor's hits bear a star; i = inactive; . = not tested or not shown; + = active, no number. In the library only some 2.1% were active in any assay of this set; here they are far more common.

SMILES	MT stabilize HCS	Arbovirus anti	ABCG2 inh	ABCB1 inh	Autophagy mod	bCat nuc transl
Nc1c2c(=O)oc(-c3ccccc3)cc2nn1-c1ccccc1	29*	-28	2	1	i	.
CCn1c(Cc2c(C)[nH]c3ccccc23)n[nH]c1=S	4	0	-6	1	i	.
CCC(C)c1ccc(NC(=O)C2CCCN(c3ncccn3)C2)cc1 (stereo not given)	36*	6	3	1	i	2
O=c1c2c3c(sc2nc2n1N=C(c1cccs1)CS2)CCCC3	4	0	-7	-1	i	-3
CS(=O)(=O)c1sc2nc(-c3cccs3)cc(-c3ccccc3)c2c1N	7	24	2	1	i	11
O=C(Nc1sc2c(c1C(=O)O)CCC2)c1ccccc1	1	28	-2	-2	i	-4
COC(=O)c1cn[nH]c1NC(=S)Nc1ccc(C)cc1Cl	2	15	3	-1	i	-3
CCn1c(COc2ccc(Cl)cc2)nnc1SCC(=O)Nc1ccc2c(c1)OCCO2	3	-3	30	2	i	-3
COc1cc(SC#N)ccc1N=Cc1c(C)[nH]n(-c2ccc(Cl)cc2)c1=O	3	-6	-4	-1	+	-4
O=C(NCc1ccccc1)c1noc2c1CCCCC2	4	-8	2	1	+	4
O=C1/C(=C/c2ccccc2)CCCc2ccccc21	2	0	5	1	i	0
COc1ccc(-c2cc(C#N)nc(Cl)n2)cc1	.	.	.	.	.	1
CCOC(=O)c1sc(N)c(C(=O)Nc2ccccc2OC)c1C	22*	-20	3	0	i	80*
CCOC(=O)C(C)Sc1nc(=O)n2cccc(C)c2n1 (stereo not given)	2	-12	16	2	i	-1
COc1ccc(-c2cc(-c3ccccc3)c(C#N)c(S(C)=O)n2)cc1 (stereo not given)	3	-25	7	1	+	.
CC(=O)NC1=C(C#N)C(c2ccccc2)c2c(ccc3ccccc23)O1 (stereo not given)	43*	-23	0	0	i	58*
CCC(NC(=O)Nc1nnc(C(F)(F)F)s1)(C(F)(F)F)C(F)(F)F	4	-29	3	0	+	5
COc1ccc2nc3sc(C(=O)NCc4cccs4)c(N)c3cc2c1	5	-13	2	0	+	-6
S=c1[nH]c2ccc(Cl)cc2s1	.	.	.	.	.	0
FC(F)(F)c1cc(C(F)(F)F)c2ccc(Oc3ccccc3)nc2n1	3	0	0	0	i	0
Cc1cc(C)c(NC(=O)c2sc3nc4c(cc3c2N)C(=O)CC(C)(C)C4)c(C)c1	3	5	30	5	i	-1
CC(C)c1ccc(-c2csc(NC(=O)c3cccs3)c2C(=O)O)cc1	3	41*	-3	-1	i	-1
Cc1ccc(NC(=O)c2cc(N3C(=O)CCC3=O)ccc2N2CCOCC2)cc1	4	3	1	0	+	1
CC(NCCC(c1ccccc1)c1ccccc1)c1ccccc1 (stereo not given)	4	-42	-4	2	+	.
COc1cc(C(=O)Nc2nc(C)c(Cc3ccc4c(c3)OCO4)s2)cc(OC)c1OC	15*	-7	9	2	i	16
SMILES	MT stabilize HCS	Arbovirus anti	ABCG2 inh	ABCB1 inh	Autophagy mod	bCat nuc transl
Clc1ccc(-c2noc(CN3CCN(c4ccccc4)CC3)n2)cc1	3	7	1	0	i	.
CNS(=O)(=O)c1ccc2ccccc2c1	.	.	.	.	.	0
CSc1ncc(Cl)c(C(=O)Nc2sc3c(c2C(=O)NCc2ccco2)CCCC3)n1	5	-6	30	1	+	-3
COc1cccc2sc(Nc3nnc(-c4cccs4)o3)nc12	2	-38	-7	-1	+	2
COc1cc(NC(=O)CSc2nnc3c(C)cc4cc(C)cc(C)c4n23)c(C(=O)O)cc1OC	0	5	3	0	i	-1
CCCNC(=O)NC(=O)COC(=O)c1ccc(S(=O)(=O)N(C)c2ccccc2OC)cc1	15*	-13	9	2	i	-3
CSc1nc2ccc(NS(=O)(=O)c3c(Cl)cccc3Cl)cc2s1	5	20	-1	1	i	0
CSc1cccc(-n2cc(-c3ccc4c(c3)OCO4)[nH]c2=O)c1	19*	-17	-1	0	i	162*
COc1ccc2[nH]c(-c3ccccc3)cc2c1	.	.	.	.	.	1
Cc1c(NC(=S)NC(=O)C(C)(C)C)cccc1[N+](=O)[O-]	4	-6	5	0	i	-1
O=C1/C(=C/c2cccnc2)CCC/C1=C\c1cccnc1	29*	-34	0	0	i	-2
O=C(c1ccccc1)c1coc2c1C(=O)c1ccccc1C2=O	2	9	23	3	i	-1
CCOc1ccc(S(=O)(=O)Nc2cc(OC)c(OC)cc2C(=O)O)cc1	1	1	0	0	i	-4
O=C(NC(=S)Nc1cccc(Cl)c1N1CCCCC1)c1ccco1	39*	-27	1	0	i	4
CCOC(=O)c1c(NC(=O)CSc2nnnn2C)sc(C)c1-c1ccc(C)cc1	2	-14	4	1	i	12
COc1cccc(-n2c(C)cc(/C=C3/C(=N)N4C(=NC3=O)SN=C4S(C)(=O)=O)c2C)c1	3	40*	-2	-1	i	-1
COc1cc(/C=C2\SC(=N)N(c3ccc(F)cc3)C2=O)ccc1O	10*	5	3	0	i	2
C=C(C)COc1ccc(-c2n[nH]c(C)c2-c2ccc(OC)cc2)c(O)c1	30*	-42	8	1	i	6
CCOc1cccc2sc(NN)nc12	1	38*	-2	-1	i	-1
N#C/C(=C\C=C\c1ccccc1[N+](=O)[O-])c1nc(-c2ccc3c(c2)OCO3)cs1	2	-5	4	2	+	-1
COc1ccc(/C(O)=C/c2nc3ccccc3n(-c3ccccc3)c2=O)cc1	10	-5	2	1	+	.
O=[N+]([O-])c1ccc(Nc2c3ccccc3nc3ccccc23)cc1	2	-34	16	1	+	1
Cc1ccc(-c2ccc(/C=C3/NC(=O)NC3=O)o2)cc1[N+](=O)[O-]	1	-32	9	0	i	0
O=C(C1=C[C@@H](c2csc3ccccc23)C[C@@H](OCc2ccc(CO)cc2)O1)N1CCN(Cc2ccc3c(c2)OCO3)CC1	22*	-4	4	3	i	49
COc1ccc(C(=O)/C=C/C(=O)N(CC(=O)NC2CCCCC2)CC2CCCO2)c(O)c1 (stereo not given)	3	-5	6	2	+	-1
C/C(=N\NC(=O)CC1N=C(Cc2ccccc2)NNC1=O)c1ccccc1 (stereo not given)	4	1	1	0	i	0
COc1cc2c(cc1NC(=O)CCCN1C(=O)CCC1=O)oc1ccccc12	5	-12	5	1	i	.

Compound activity from PubChem.
